Test results taken from ChEMBL document CHEMBL3271984, “Antifungal activity of 4-substituted crotonic acid esters” (1976).
In brackets after ≈: the same amount, converted by molar mass.

Key:
Assay type in all cases: functional
[1] = tested on: Trichophyton mentagrophytes; experiment: Antifungal activity against Trichophyton mentagrophytes ATCC 9129 assessed as growth inhibition at pH 5.6 incubated for 5 days in absence of 10% beef serum; details: ATCC 9129, 120 h, read-out: MIC100
Procedure, shortened: (§1)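 Agar dilution in Sabouraud dextrose agar at pH 5.6 or 7.0, with or without 10% beef serum. C. albicans and M. mucedo were incubated 20 h at 37°; A. niger and T. mentagrophytes 5 days at 28°. The value is the minimal µg/ml giving 100% inhibition. Steps were 1 µg/ml up to 10, 2 up to 20, then 10 up to 100 µg/ml maximum.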

[2] = tested on: Trichophyton mentagrophytes; experiment: Antifungal activity against Trichophyton mentagrophytes ATCC 9129 assessed as ratio of glutathione to compound at pH 7 incubated for 5 days in absence of 10% beef serum
Procedure, shortened: (§2)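 Sabouraud agar at pH 7.0 without beef serum. The toxicant was added at one increment above its minimal inhibitory level for each organism. Cystine, cysteine or glutathione was added at molar ratios of 1:1 to 10:1 versus toxicant, in 1-equiv steps. Plates were inoculated and incubated at 37° for 20 h (C. albicans, M. mucedo) or 28° for 5 days (A. niger, T. mentagrophytes), then scored for growth.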

Mucor mucedo [3] = experiment: Antifungal activity against Mucor mucedo ATCC 7941 assessed as ratio of glutathione to compound at pH 7 incubated for 20 hrs in absence of 10% beef serum; procedure, shortened: as §2
Mucor mucedo [4] = experiment: Antifungal activity against Mucor mucedo ATCC 7941 assessed as ratio of cystine to compound at pH 7 incubated for 20 hrs in absence of 10% beef serum; procedure, shortened: as §2
Mucor mucedo [5] = experiment: Antifungal activity against Mucor mucedo ATCC 7941 assessed as growth inhibition at pH 5.6 incubated for 20 hrs in absence of 10% beef serum; details: ATCC 7941, 20 h, read-out: MIC100; procedure, shortened: as §1
[6] = tested on: Trichophyton mentagrophytes; experiment: Antifungal activity against Trichophyton mentagrophytes ATCC 9129 assessed as growth inhibition at pH 7 incubated for 5 days in absence of 10% beef serum; details: ATCC 9129, 120 h, read-out: MIC100; procedure, shortened: as §1
[7] = tested on: Trichophyton mentagrophytes; experiment: Antifungal activity against Trichophyton mentagrophytes ATCC 9129 assessed as ratio of cysteine to compound at pH 7 incubated for 5 days in absence of 10% beef serum; procedure, shortened: as §2
Mucor mucedo [8] = experiment: Antifungal activity against Mucor mucedo ATCC 7941 assessed as ratio of cysteine to compound at pH 7 incubated for 20 hrs in absence of 10% beef serum; procedure, shortened: as §2
Mucor mucedo [9] = experiment: Antifungal activity against Mucor mucedo ATCC 7941 assessed as growth inhibition at pH 7 incubated for 20 hrs in absence of 10% beef serum; details: ATCC 7941, 20 h, read-out: MIC100; procedure, shortened: as §1
[10] = tested on: Trichophyton mentagrophytes; experiment: Antifungal activity against Trichophyton mentagrophytes ATCC 9129 assessed as ratio of cystine to compound at pH 7 incubated for 5 days in absence of 10% beef serum; procedure, shortened: as §2
Candida albicans [11] = experiment: Antifungal activity against Candida albicans ATCC 10231 assessed as growth inhibition at pH 7 incubated for 20 hrs in presence of 10% beef serum; details: ATCC 10231, 20 h, read-out: MIC100; procedure, shortened: as §1
Aspergillus niger [12] = experiment: Antifungal activity against Aspergillus niger ATCC 1004 assessed as ratio of cysteine to compound at pH 7 incubated for 5 days in absence of 10% beef serum; procedure, shortened: as §2
Mucor mucedo [13] = experiment: Antifungal activity against Mucor mucedo ATCC 7941 assessed as growth inhibition at pH 5.6 incubated for 20 hrs in presence of 10% beef serum; details: ATCC 7941, 20 h, read-out: MIC100; procedure, shortened: as §1
Aspergillus niger [14] = experiment: Antifungal activity against Aspergillus niger ATCC 1004 assessed as growth inhibition at pH 7 incubated for 5 days in presence of 10% beef serum; details: ATCC 1004, 120 h, read-out: MIC100; procedure, shortened: as §1
[15] = tested on: Trichophyton mentagrophytes; experiment: Antifungal activity against Trichophyton mentagrophytes ATCC 9129 assessed as growth inhibition at pH 7 incubated for 5 days in presence of 10% beef serum; details: ATCC 9129, 120 h, read-out: MIC100; procedure, shortened: as §1
Aspergillus niger [16] = experiment: Antifungal activity against Aspergillus niger ATCC 1004 assessed as ratio of glutathione to compound at pH 7 incubated for 5 days in absence of 10% beef serum; procedure, shortened: as §2
Candida albicans [17] = experiment: Antifungal activity against Candida albicans ATCC 10231 assessed as growth inhibition at pH 5.6 incubated for 20 hrs in absence of 10% beef serum; details: ATCC 10231, 20 h, read-out: MIC100; procedure, shortened: as §1
Aspergillus niger [18] = experiment: Antifungal activity against Aspergillus niger ATCC 1004 assessed as growth inhibition at pH 7 incubated for 5 days in absence of 10% beef serum; details: ATCC 1004, 120 h, read-out: MIC100; procedure, shortened: as §1
Candida albicans [19] = experiment: Antifungal activity against Candida albicans ATCC 10231 assessed as ratio of cystine to compound at pH 7 incubated for 20 hrs in absence of 10% beef serum; procedure, shortened: as §2
Aspergillus niger [20] = experiment: Antifungal activity against Aspergillus niger ATCC 1004 assessed as growth inhibition at pH 5.6 incubated for 5 days in presence of 10% beef serum; details: ATCC 1004, 120 h, read-out: MIC100; procedure, shortened: as §1
Candida albicans [21] = experiment: Antifungal activity against Candida albicans ATCC 10231 assessed as ratio of cysteine to compound at pH 7 incubated for 20 hrs in absence of 10% beef serum; procedure, shortened: as §2
Candida albicans [22] = experiment: Antifungal activity against Candida albicans ATCC 10231 assessed as growth inhibition at pH 5.6 incubated for 20 hrs in presence of 10% beef serum; details: ATCC 10231, 20 h, read-out: MIC100; procedure, shortened: as §1
Aspergillus niger [23] = experiment: Antifungal activity against Aspergillus niger ATCC 1004 assessed as growth inhibition at pH 5.6 incubated for 5 days in absence of 10% beef serum; details: ATCC 1004, 120 h, read-out: MIC100; procedure, shortened: as §1
[24] = tested on: Trichophyton mentagrophytes; experiment: Antifungal activity against Trichophyton mentagrophytes ATCC 9129 assessed as growth inhibition at pH 5.6 incubated for 5 days in presence of 10% beef serum; details: ATCC 9129, 120 h, read-out: MIC100; procedure, shortened: as §1
Candida albicans [25] = experiment: Antifungal activity against Candida albicans ATCC 10231 assessed as growth inhibition at pH 7 incubated for 20 hrs in absence of 10% beef serum; details: ATCC 10231, 20 h, read-out: MIC100; procedure, shortened: as §1
Mucor mucedo [26] = experiment: Antifungal activity against Mucor mucedo ATCC 7941 assessed as growth inhibition at pH 7 incubated for 20 hrs in presence of 10% beef serum; details: ATCC 7941, 20 h, read-out: MIC100; procedure, shortened: as §1
Aspergillus niger [27] = experiment: Antifungal activity against Aspergillus niger ATCC 1004 assessed as ratio of cystine to compound at pH 7 incubated for 5 days in absence of 10% beef serum; procedure, shortened: as §2
Candida albicans [28] = experiment: Antifungal activity against Candida albicans ATCC 10231 assessed as ratio of glutathione to compound at pH 7 incubated for 20 hrs in absence of 10% beef serum; procedure, shortened: as §2

| SMILES | MIC [1] | Ratio [2] | Ratio (Mucor mucedo [3]) | Ratio (Mucor mucedo [4]) | MIC (Mucor mucedo [5]) | MIC [6] | Ratio [7] | Ratio (Mucor mucedo [8]) | MIC (Mucor mucedo [9]) | Ratio [10] | also measured |
| --- | --- | --- | --- | --- | --- | --- | --- | --- | --- | --- | --- |
| COC(=O)/C=C/CSC | 90 µg/mL (≈ 616 µM) | <1 | <1 | >10 | 70 µg/mL (≈ 479 µM) | 70 µg/mL (≈ 479 µM) | <1 | <1 | 80 µg/mL (≈ 547 µM) | >10 |  |
| COC(=O)/C=C/CBr | 3 µg/mL (≈ 16.8 µM) | 9 | 8 | >10 | 6 µg/mL (≈ 33.5 µM) | 5 µg/mL (≈ 27.9 µM) | 10 | 4 | 10 µg/mL (≈ 55.9 µM) | >10 | MIC (Candida albicans [11]): 30 µg/mL; Ratio (Aspergillus niger [12]): <1; MIC (Mucor mucedo [13]): 8 µg/mL; MIC (Aspergillus niger [14]): 60 µg/mL; MIC [15]: 6 µg/mL; Ratio (Aspergillus niger [16]): <1; MIC (Candida albicans [17]): 30 µg/mL (≈ 168 µM); MIC (Aspergillus niger [18]): 50 µg/mL (≈ 279 µM); Ratio (Candida albicans [19]): >10; MIC (Aspergillus niger [20]): 50 µg/mL; Ratio (Candida albicans [21]): 2; MIC (Candida albicans [22]): 30 µg/mL; MIC (Aspergillus niger [23]): 50 µg/mL (≈ 279 µM); MIC [24]: 5 µg/mL; MIC (Candida albicans [25]): 30 µg/mL (≈ 168 µM); MIC (Mucor mucedo [26]): 14 µg/mL; Ratio (Aspergillus niger [27]): >10; Ratio (Candida albicans [28]): 3 |
